MPTP block: mitochondrial permeability transition pore inhibitors, primary screen, biochemical, isolated mouse mitochondria, absorbance. 360,000 tested, 1.4% active. AID 602449, 2012. inhibition, % at 10 µM. Ca2+ swelling absorbance, 30 min;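 active = inhibition of 50% or more, scaled per plate between neutral and stimulator controls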;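 also: 0% = DMSO wells given calcium and 100% = 1 mM EGTA wells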
ADAM10 inh: human ADAM10 inhibitors, primary screen, biochemical, QFRET, HTS; recombinant ADAM10, EDANS/DABCYL FRET peptide cleavage, 3 h; AID 720582, 2013; 370,000 tested, 0.62% active; inhibition, % at 7 µM; Disintegrin and metalloproteinase domain-containing protein 10 (Homo sapiens), O14672;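 active = inhibition above a per-campaign cutoff equal to the mean of compounds falling between control-based bounds plus 3 SD, cut at about 20% in these data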;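 also: 0% = DMSO wells while the 100% control is not disclosed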
Target sequence (O14672 214-748 limits assumed): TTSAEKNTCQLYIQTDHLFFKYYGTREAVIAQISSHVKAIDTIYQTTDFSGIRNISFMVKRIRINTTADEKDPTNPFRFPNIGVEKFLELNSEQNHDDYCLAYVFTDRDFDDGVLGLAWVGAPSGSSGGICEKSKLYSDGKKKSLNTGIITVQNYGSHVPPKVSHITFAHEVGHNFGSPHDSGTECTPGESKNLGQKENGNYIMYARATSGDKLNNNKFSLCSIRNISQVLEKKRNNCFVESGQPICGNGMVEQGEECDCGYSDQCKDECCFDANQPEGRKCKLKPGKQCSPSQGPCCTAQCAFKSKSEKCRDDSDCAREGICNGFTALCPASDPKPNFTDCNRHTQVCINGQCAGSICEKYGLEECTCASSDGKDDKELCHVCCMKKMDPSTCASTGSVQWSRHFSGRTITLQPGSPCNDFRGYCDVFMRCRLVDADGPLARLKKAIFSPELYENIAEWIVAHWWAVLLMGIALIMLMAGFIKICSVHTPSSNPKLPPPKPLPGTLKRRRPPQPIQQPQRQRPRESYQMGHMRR
SKN-1 block: suppressors of acrylamide-induced Pgst-4::GFP reporter in worms, primary screen, SKN-1 inhibitor project, whole organism, uHTS, GFP/RFP fluorescence ratio, strain VP596. C. elegans VP596 Pgst-4::GFP/RFP ratio, 24 h. inhibition, % at 21.8 µM. 360,000 tested, 0.49% active. AID 624304, 2012;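 active = interference check ratio from 0.5 to 1.5 plus GFP to RFP signal ratio inhibition reaching or exceeding a fixed threshold, cut at about 30% in these data, passing the limit was not always enough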
MT1-MMP act inh: blockers of MT1-MMP proenzyme processing, primary screen, HT1080 RFP-PRO-GFP cells, GFP/RFP fluorescence. Matrix metalloproteinase-14 (Homo sapiens), P50281. GFP/RFP ratio fluorescence, overnight; percent of plate control window, DMSO zero. GFP/RFP ratio change, % at 20 µM. 360,000 tested, 0.061% active. AID 651647, 2012;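 active = GFP/RFP ratio change of at least 30% with cell ATP level not reduced by more than half and red fluorescence within 50% of control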
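Test system: HT1080 RFP-PRO-GFP cells; Benchmarks: DMSO and RFP-L50D-GFP cell wells; Timing: cells overnight before dosing, compound overnight, 37 °C, 5% CO2; Compound: one 20 µM compound dose with 1% DMSO; Read-out: GFP/RFP fluorescence ratio.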
GRIN3A LBD mod: binders of NR3A ligand-binding domain, primary screen, biophysical, differential scanning fluorimetry, uHTS; 340,000 tested, 2.5% active; Tm shift relative to glycine control, % at 25 µM; Glutamate receptor ionotropic, NMDA 3A (GRIN3A) ligand-binding domain; NR3A LBD differential scanning fluorimetry, Tm shift; 0% = protein alone, 100% = glycine-bound protein; AID 1259313, 2017;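 active = melting temperature shift of at least 10% of the positive control shift, at one fixed dose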
ADAM17 inh: ADAM17 inhibitors, primary screen, biochemical, QFRET; inhibition, % at 6.95 µM; 370,000 tested, 0.83% active; recombinant ADAM17, EDANS/DABCYL FRET peptide cleavage; Disintegrin and metalloproteinase domain-containing protein 17 (Homo sapiens), P78536;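 active = inhibition above the mean of compounds lying between control limits plus 3 SD, set per campaign, cut at about 8.5% in these data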;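 also: 0% = DMSO-only wells as the low control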
* marks the source's active call; other numbers are inactive results. In the library only some 4.7% were active in any assay of this set; here they are far more common.

Screening COc1cccc(CN2CCC(C(=O)N3CCN(Cc4ccc5c(c4)OCO5)CC3)CC2)c1 returned MPTP block 2, ADAM10 inh -12, SKN-1 block -17, MT1-MMP act inh 4, GRIN3A LBD mod 13* and ADAM17 inh -1.
`COc1ccc(NC(=O)COC(=O)CC2Sc3ccccc3NC2=O)cc1` (centres undefined) gave MPTP block -1, ADAM10 inh -8, SKN-1 block -8, MT1-MMP act inh -1, GRIN3A LBD mod 4 and ADAM17 inh -3.
For COc1ccc(/C=C/c2ccc3cccc(O)c3n2)cc1Br the results were MPTP block 2, ADAM10 inh -2, SKN-1 block 2, MT1-MMP act inh 12, GRIN3A LBD mod 37* and ADAM17 inh -2.
Cc1c(NC(=O)C2CC(c3ccc(F)cc3)=NO2)c(=O)n(-c2ccccc2)n1C (centres undefined) was read as MPTP block -1, ADAM10 inh 2, SKN-1 block -17, MT1-MMP act inh 1, GRIN3A LBD mod -1 and ADAM17 inh -1.
`CC(=O)Nc1ccc2nc(-c3cccs3)[nH]c2c1` gave MPTP block 0, ADAM10 inh inactive, SKN-1 block -6, MT1-MMP act inh 8, GRIN3A LBD mod 8 and ADAM17 inh inactive.
COC(=O)c1sc(NC(=O)/C=C/c2ccccc2Cl)nc1C was read as MPTP block 2, ADAM10 inh -5, SKN-1 block 3, MT1-MMP act inh 4, GRIN3A LBD mod 19* and ADAM17 inh -2.
Screening COc1ccc(-c2[nH]n(-c3ccc([N+](=O)[O-])cc3)c(=O)c2C=NCc2ccncc2)cc1 returned MPTP block 3, ADAM10 inh -1, SKN-1 block 17, MT1-MMP act inh -11, GRIN3A LBD mod -1 and ADAM17 inh 6.
For CCN(CC)S(=O)(=O)c1cccc(C(=O)N/N=C/c2c(C)nn(-c3ccccc3)c2Cl)c1 the results were MPTP block -1, ADAM10 inh 1, SKN-1 block 1, MT1-MMP act inh 1, GRIN3A LBD mod 0 and ADAM17 inh -3.
`O=C(Nc1ccc2c(c1)OCCO2)c1cccs1` gave MPTP block 1, ADAM10 inh 3, SKN-1 block -9, MT1-MMP act inh 5, GRIN3A LBD mod 20* and ADAM17 inh 2.
CCCCN1/C(=C/c2cccc[n+]2C)Sc2cc(NC(C)=O)ccc21 was read as MPTP block 0, ADAM10 inh 7, SKN-1 block 1, MT1-MMP act inh -7, GRIN3A LBD mod 0 and ADAM17 inh -1.
For COc1ccc(-c2cc(COc3ccccc3)on2)cc1 the results were MPTP block -1, ADAM10 inh 13, SKN-1 block 20, MT1-MMP act inh 0, GRIN3A LBD mod -6 and ADAM17 inh 5.
`O=C(O)CCCN1C(=O)/C(=C/c2ccc(-c3nc4ccccc4s3)o2)SC1=S` gave MPTP block 30, ADAM10 inh -6, SKN-1 block 33, MT1-MMP act inh -20, GRIN3A LBD mod 26* and ADAM17 inh -4.
CSc1ccc(/C=N/NC(=O)c2ccc(O)cc2)cc1 was read as MPTP block 4, ADAM10 inh -100, SKN-1 block 2, MT1-MMP act inh 3, GRIN3A LBD mod 26* and ADAM17 inh -20.
N/C(=N\OC(=O)c1cccc(Br)c1)c1ccccc1 was read as MPTP block 0, ADAM10 inh 7, SKN-1 block 33, MT1-MMP act inh 1, GRIN3A LBD mod 10* and ADAM17 inh 2.
Screening COCCN(Cc1ccc(C)cc1)C(=O)[C@@H](Cc1ccccc1)NC(=O)[C@H]1O[C@@H](n2ccc(=O)[nH]c2=O)[C@H](O)[C@@H]1O returned ADAM10 inh -6 and ADAM17 inh -1.
Cc1oc(C)c2c(=O)ccc3c(c12)OC(N)=C(C#N)C3c1ccccc1 (centres undefined) was read as MPTP block 2, ADAM10 inh -19, SKN-1 block 48*, MT1-MMP act inh -52, GRIN3A LBD mod -7 and ADAM17 inh -6.
For Cc1cc(CC(C)C)n(-c2nc3ccccc3c(=O)n2OCc2ccccc2)n1 the results were MPTP block 0, ADAM10 inh 0, SKN-1 block 37*, GRIN3A LBD mod 1 and ADAM17 inh 6.
O=C(Nc1ccc(N=Nc2ccccc2)cc1)c1ccccc1Cl was read as MPTP block 4, ADAM10 inh 7, SKN-1 block 25, MT1-MMP act inh 8, GRIN3A LBD mod 15* and ADAM17 inh 6.
O=C(Nn1c(O)c(C=C2N=c3ccccc3=N2)sc1=S)c1ccc(Cl)cc1 was read as MPTP block 1, ADAM10 inh -3, SKN-1 block 9, MT1-MMP act inh 8, GRIN3A LBD mod 32* and ADAM17 inh -3.
For CCc1ccc(/C=N/NC(=O)c2c[nH]c3ccccc23)s1 the results were MPTP block 0, ADAM10 inh -7, SKN-1 block 5, MT1-MMP act inh 12, GRIN3A LBD mod 30* and ADAM17 inh -5.
Cc1cc(C(=O)NC2CCCCC2)on1 was read as MPTP block 0, ADAM10 inh 2, SKN-1 block 6, MT1-MMP act inh -3, GRIN3A LBD mod -1 and ADAM17 inh -2.
Cc1ccc(N2CCN(/N=C/C3=C(N4CCOCC4)C(=C\c4ccccc4)/CC3)CC2)cc1 was read as GRIN3A LBD mod 4.
For Cc1occc1C(=O)N/N=C/c1c[nH]c2ccccc12 the results were MPTP block -2, SKN-1 block 3, MT1-MMP act inh 10 and GRIN3A LBD mod 13*.
`CCN1C(=O)[C@H]2[C@H]3CN=C(SC)N3[C@@](CC)(C(=O)OC)[C@H]2C1=O` gave MPTP block -1, ADAM10 inh -9, SKN-1 block 13, MT1-MMP act inh 0, GRIN3A LBD mod -1 and ADAM17 inh -3.
For O=C(/C=C\Nc1ccc2c(c1)OCO2)c1ccccn1 the results were MPTP block 2, ADAM10 inh -82, SKN-1 block -11, MT1-MMP act inh 0, GRIN3A LBD mod 35* and ADAM17 inh -23.
`O=C(Nc1nc2ccc(Br)cc2s1)c1ccco1` gave MPTP block 2, ADAM10 inh -19, SKN-1 block 21, MT1-MMP act inh 3, GRIN3A LBD mod 4 and ADAM17 inh -4.

From PubChem BioAssay
